From paper PMC9058152 (RSC Advances, 2020)
In brackets after ≈: the same amount, converted by molar mass.

Assays:
ovine COX-2 = target: T1, ovine COX-2 (Ovis aries, UniProt P79208); assay: COX-2 inhibition enzyme immunoassay; format: biochemical; settings: for Selectivity index (SI): COX-1 IC50/COX-2 IC50
T1 sequence (P79208 17-603): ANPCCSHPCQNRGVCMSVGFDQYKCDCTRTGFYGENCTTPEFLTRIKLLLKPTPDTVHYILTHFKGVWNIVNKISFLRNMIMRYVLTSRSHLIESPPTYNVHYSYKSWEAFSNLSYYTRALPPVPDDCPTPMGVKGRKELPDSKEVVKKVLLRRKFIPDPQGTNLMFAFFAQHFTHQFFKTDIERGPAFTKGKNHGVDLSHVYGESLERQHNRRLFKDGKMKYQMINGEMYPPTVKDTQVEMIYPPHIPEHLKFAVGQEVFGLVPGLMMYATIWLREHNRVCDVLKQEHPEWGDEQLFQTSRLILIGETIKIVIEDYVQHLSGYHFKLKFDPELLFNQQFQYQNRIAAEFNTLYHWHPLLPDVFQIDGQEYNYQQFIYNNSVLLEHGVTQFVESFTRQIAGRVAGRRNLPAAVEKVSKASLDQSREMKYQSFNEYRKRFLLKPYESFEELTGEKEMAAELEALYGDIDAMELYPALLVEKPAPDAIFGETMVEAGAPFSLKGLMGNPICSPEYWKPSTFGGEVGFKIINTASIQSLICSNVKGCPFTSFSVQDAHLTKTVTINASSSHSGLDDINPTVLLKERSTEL

[1] = system: Mycobacterium tuberculosis (RCMB 010126); assay: Microplate Alamar blue assay; format: cell-based; settings: RCMB010126, Mycobacterium tuberculosis RCMB 010126, MABA
ovine COX-1 = target: T2, ovine COX-1 (Ovis aries, UniProt P05979); assay: COX-1 inhibition enzyme immunoassay; format: biochemical
T2 sequence (P05979 25-600): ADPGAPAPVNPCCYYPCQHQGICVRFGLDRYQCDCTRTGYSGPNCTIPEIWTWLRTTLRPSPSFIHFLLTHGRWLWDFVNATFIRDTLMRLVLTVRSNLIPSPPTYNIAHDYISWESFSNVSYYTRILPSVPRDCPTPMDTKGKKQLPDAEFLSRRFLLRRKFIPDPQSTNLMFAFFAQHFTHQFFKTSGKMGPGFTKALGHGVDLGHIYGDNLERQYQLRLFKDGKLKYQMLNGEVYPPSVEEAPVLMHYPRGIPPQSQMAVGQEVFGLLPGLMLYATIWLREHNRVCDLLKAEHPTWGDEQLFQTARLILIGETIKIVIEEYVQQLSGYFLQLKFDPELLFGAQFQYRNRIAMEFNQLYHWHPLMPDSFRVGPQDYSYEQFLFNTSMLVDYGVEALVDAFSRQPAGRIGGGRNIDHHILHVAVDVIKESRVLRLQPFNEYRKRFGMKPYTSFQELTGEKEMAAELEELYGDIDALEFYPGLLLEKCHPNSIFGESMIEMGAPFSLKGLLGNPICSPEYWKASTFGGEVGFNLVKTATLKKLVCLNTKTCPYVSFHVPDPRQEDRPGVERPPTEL

[2] = system: HepG-2 cells (human liver carcinoma); assay: MTT cytotoxicity assay on HepG-2; format: cell-based; settings: HepG2, 48 h, read-out: IC50 (μM) ± SD HepG-2
Procedure, shortened: (§1)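 Cells grown in DMEM with 10% heat-inactivated FBS and 100 U ml⁻¹ penicillin/streptomycin at 37 °C, 5% CO₂. Seeded at 3 × 10⁴ cells per well and exposed for 48 h in serum-free medium to serial concentrations of test compound (DMSO), with doxorubicin as positive control. MTT (2.5 mg mL⁻¹) was added for 4 h, formazan dissolved in DMSO, and absorbance read at 570 nm. Viability was taken relative to untreated cells; triplicates were run on three days, and IC50 derived by probit analysis.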

[3] = system: MCF-7 cells (human breast adenocarcinoma); assay: MTT cytotoxicity assay on MCF-7; format: cell-based; settings: MCF7, 48 h, read-out: IC50 (μM) ± SD MCF-7
Procedure, shortened: as §1

In the case of `Cc1ccc(-n2cc(C(=O)c3ccc4ccccc4c3O)cc(C#N)c2=O)cc1` [Compound 3b, 5-(1-Hydroxy-2-naphthoyl)-2-oxo-1-(p-tolyl)nicotinonitrile], the IC50 (ovine COX-2) is reported as 6.05 µM, the “Selectivity index (SI)” value (ovine COX-2) is reported as 76.7 and the MIC [1] is reported as 3.9 µg/mL (≈ 10.3 µM). It also gave an IC50 (ovine COX-1) of 464 µM, an IC50 [2] of 36.8 ± 3.9 µM and an IC50 [3] of 9.2 ± 0.6 µM.

`COc1ccc(-n2cc(C(=O)c3ccc4ccccc4c3O)cc(C#N)c2=O)cc1` [Compound 3c, 5-(1-Hydroxy-2-naphthoyl)-1-(4-methoxyphenyl)-2-oxo-nicotinonitrile] was tested, and the IC50 (ovine COX-2) was 0.53 µM, the “Selectivity index (SI)” value (ovine COX-2) was 1490 and the IC50 (ovine COX-1) was 789 µM. It also gave an IC50 [2] of 27.8 ± 2.4 µM and an IC50 [3] of 8.5 ± 0.7 µM.

`N#Cc1cc(C(=O)c2ccc3ccccc3c2O)cn(-c2ccc(Br)cc2)c1=O` [Compound 3d, 1-(4-Bromophenyl)-5-(1-hydroxy-2-naphthoyl)-2-oxo-nicotinonitrile] was tested, and the IC50 (ovine COX-2) was 1.46 µM, the “Selectivity index (SI)” value (ovine COX-2) was 972.9 and the MIC [1] was less than 1 µg/mL. The IC50 (ovine COX-1) was 1420 µM, the IC50 [2] was 30.1 ± 2.6 µM and the IC50 [3] was 8.9 ± 0.7 µM.

For `N#Cc1cc(C(=O)c2ccc3ccccc3c2O)cn(-c2ccc([N+](=O)[O-])cc2)c1=O` [Compound 3e, 5-(1-Hydroxy-2-naphthoyl)-1-(4-nitrophenyl)-2-oxo-nicotinonitrile], the IC50 (ovine COX-2) was 1.68 µM, the “Selectivity index (SI)” value (ovine COX-2) was 168.7 and the MIC [1] was less than 2 µg/mL. The IC50 (ovine COX-1) was 283 µM, the IC50 [2] was 25.3 ± 2.1 µM and the IC50 [3] was 9.3 ± 1.1 µM.

For `Cc1c(-n2cc(C(=O)c3ccc4ccccc4c3O)cc(C#N)c2=O)c(=O)n(-c2ccccc2)n1C` [Compound 3f, 1-(1,5-Dimethyl-3-oxo-2-phenyl-2,3-dihydro-1H-pyrazol-4-yl)-5-(1-hydroxy-2-naphthoyl)-2-oxo-nicotinonitrile], the IC50 (ovine COX-2) was 16.4 µM, the “Selectivity index (SI)” value (ovine COX-2) was 44.5 and the MIC [1] was less than 2 µg/mL. The IC50 (ovine COX-1) was 728 µM, the IC50 [2] was 30.5 ± 3.1 µM and the IC50 [3] was 10.5 ± 1.1 µM.

In the case of `Cc1cnc(-n2cc(C(=O)c3ccc4ccccc4c3O)cc(C#N)c2=O)s1` [Compound 3g, 5-(1-Hydroxy-2-naphthoyl)-1-(5-methylthiazol-2-yl)-2-oxo-nicotinonitrile], the IC50 (ovine COX-2) is reported as 48 µM, the “Selectivity index (SI)” value (ovine COX-2) is reported as 53.8 and the MIC [1] is reported as 3.9 µg/mL (≈ 10.1 µM). It also gave an IC50 (ovine COX-1) of 2580 µM, an IC50 [2] of 28.5 ± 2.9 µM and an IC50 [3] of 12.1 ± 1.2 µM.

`N#Cc1cc(C(=O)c2ccc3ccccc3c2O)cn(-c2nc3ccccc3s2)c1=O` [Compound 3h, 1-(Benzo[d]thiazol-2-yl)-5-(1–Hydroxy-2-naphthoyl)-2-oxo-nicotinonitrile] was tested, and the IC50 (ovine COX-2) was 0.496 µM, the “Selectivity index (SI)” value (ovine COX-2) was 1380 and the MIC [1] was less than 2 µg/mL. For the same compound, the IC50 (ovine COX-1) was 684 µM, the IC50 [2] was 28.1 ± 3.1 µM and the IC50 [3] was 10.3 ± 1.2 µM.

In the case of `CC(=Nn1cc(C(=O)c2ccc3ccccc3c2O)cc(C#N)c1=O)c1cc2ccccc2oc1=O` [Compound 3i, 5-(1-hydroxy-2-naphthoyl)-2-oxo-1-((1-(2-oxo-2H-chromen-3-yl)ethylidene)amino)nicotinonitrile], the IC50 (ovine COX-2) is reported as 13.5 µM, the “Selectivity index (SI)” value (ovine COX-2) is reported as 111.3 and the MIC [1] is reported as less than 1 µg/mL. It also gave an IC50 (ovine COX-1) of 1500 µM, an IC50 [2] of 30.5 ± 2.9 µM and an IC50 [3] of 9.7 ± 0.8 µM.

`N#CCC(=O)NN=Cc1coc2c(ccc3ccccc32)c1=O` [Compound 5, 2-cyano-N′-((4-oxo-4H-benzo[h]chromen-3-yl)methylene)acetohydrazide] was tested, and the IC50 (ovine COX-2) was 24.6 µM, the “Selectivity index (SI)” value (ovine COX-2) was 84.3 and the MIC [1] was 3.9 µg/mL (≈ 12.8 µM). For the same compound, the IC50 (ovine COX-1) was 2070 µM, the IC50 [2] was 41.6 ± 3.5 µM and the IC50 [3] was 10.7 ± 1.2 µM.

In the case of `O=C(c1cnc2[nH]nc(O)c2c1)c1ccc2ccccc2c1O` [Compound 6, 5-(1-hydroxy-2-naphthoyl)-3-hydroxy-1H-pyrazolo [3,4-b]pyridine], the IC50 (ovine COX-2) is reported as 30.5 µM, the “Selectivity index (SI)” value (ovine COX-2) is reported as 35.0 and the MIC [1] is reported as less than 2 µg/mL. It also gave an IC50 (ovine COX-1) of 1070 µM, an IC50 [2] of 34.9 ± 2.8 µM and an IC50 [3] of 9.1 ± 0.5 µM.

For `O=C(C1=CNC(=S)NN=C1)c1ccc2ccccc2c1O` [Compound 7, 6-(1-Hydroxy-2-naphthoyl)-3-thioxo-3,4-dihydro-2H-1,2,4-triazepine], the IC50 (ovine COX-2) was 1.24 µM, the “Selectivity index (SI)” value (ovine COX-2) was 588.6 and the MIC [1] was less than 2 µg/mL. For the same compound, the IC50 (ovine COX-1) was 732 µM, the IC50 [2] was 28.8 ± 2.5 µM and the IC50 [3] was 10.5 ± 0.9 µM.

With `O=C(C1=CSc2ccccc2N=C1)c1ccc2ccccc2c1O` [Compound 8, 3-(1-Hydroxy-2-naphthoyl)benzo[b][1,4]thiazepine] the IC50 (ovine COX-2) was 0.754 µM, the “Selectivity index (SI)” value (ovine COX-2) was 1138 and the MIC [1] was 7.81 µg/mL (≈ 23.6 µM). It also gave an IC50 (ovine COX-1) of 858 µM, an IC50 [2] of 36.5 ± 3.4 µM and an IC50 [3] of 9.7 ± 1.1 µM.

In the case of `CCOC1Oc2c(ccc3ccccc23)-c2n[nH]cc21` (centres unmarked) [Compound 10, 11-ethoxy-2,11-dihydrobenzo[7,8]chromeno[4,3-c]pyrazole], the IC50 (ovine COX-2) is reported as 1.01 µM, the “Selectivity index (SI)” value (ovine COX-2) is reported as 989.3 and the MIC [1] is reported as 7.81 µg/mL (≈ 29.3 µM). For the same compound, the IC50 (ovine COX-1) was 1000 µM, the IC50 [2] was 34.5 ± 2.6 µM and the IC50 [3] was 9.3 ± 0.5 µM.

For `Cc1c(N=Cc2coc3c(ccc4ccccc43)c2=O)c(=O)n(-c2ccccc2)n1C` [Compound 12a, 1,5-Dimethyl-4-(((4-oxo-4H-benzo[h]chromen-3-yl)methylene)amino)-2-phenyl-1,2-dihydro-3H-pyrazol-3-one], the IC50 (ovine COX-2) was 24.7 µM, the “Selectivity index (SI)” value (ovine COX-2) was 49.5 and the MIC [1] was 62.5 µg/mL (≈ 153 µM). For the same compound, the IC50 (ovine COX-1) was 1220 µM, the IC50 [2] was 35.5 ± 3.6 µM and the IC50 [3] was 10.2 ± 1.2 µM.

For `O=c1c(C=Nc2nc3ccccc3s2)coc2c1ccc1ccccc12` [Compound 12b, 3-((Benzo[d]thiazol-2-ylimino)methyl)-4H-benzo[h]chromen-4-one], the IC50 (ovine COX-2) was 1.37 µM, the “Selectivity index (SI)” value (ovine COX-2) was 971.8 and the MIC [1] was 15.6 µg/mL (≈ 43.9 µM). The IC50 (ovine COX-1) was 1340 µM, the IC50 [2] was 40.1 ± 3.9 µM and the IC50 [3] was 8.9 ± 0.7 µM.

`COc1cccc2c1C(=O)c1c(O)c3c(c(O)c1C2=O)C[C@@](O)(C(=O)CO)C[C@@H]3O[C@H]1C[C@H](N)[C@H](O)[C@H](C)O1` [DOXO, Doxorubicin, reference compound] was tested, and the IC50 [2] was 28.5 ± 1.9 µM and the IC50 [3] was 10.3 ± 0.8 µM.

Compound `NNC(=O)c1ccncc1` [IN, Isoniazid, reference compound] has an MIC [1] of 0.24 µg/mL (≈ 1.75 µM).
